What is called IC50 is the concentration at which inhibition is half-maximal.

Assay [1] concerns PC-12. Kind of assay: Antioxidant activity against H2O2-induced impairment in rat PC12 cells at 0.16 to 100 uM after 3 hrs by MTT assay. The class given is functional, cell-based. The essentials: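 PC12 cells in RPMI 1640 with 5% fetal calf serum, 10% horse serum, penicillin/streptomycin and 20 mM L-glutamine. Seeded at 1 × 10^6/mL, 24 h at 37 °C, 5% CO2. Then exposed to H2O2 (200 µM final) together with compound (0.16–100 µM final) for 3 h. PBS rinse, MTT 0.4 mg/mL for 4 h at 37 °C, DMSO solubilization, OD 570 nm. Viability %, n = 6, mean ± SD.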
A general note: Tetrazolium assays rely on reduction of a dye to a coloured formazan, in cell work by metabolically active cells.

For assay [2], the system named is Radical scavenging activity. Kind of assay: Antioxidant activity assessed as DPPH radical scavenging activity after 30 mins by spectrophotometry. The class given is functional. In general terms: DPPH is a stable violet radical that fades when it is reduced.

Activity calls are given as the source filed them. No cut-off for these calls is given here.

In the case of `COc1cc([C@H]2OC[C@H]3[C@@H]2CO[C@@H]3c2ccc(O)cc2)cc2c1O[C@H](c1ccc(O)cc1)[C@H]2CO` (relative stereo), the outcome in assay [1] was Active.
Regarding `COc1cc([C@H](O)[C@@H](CO)Oc2ccc(/C=C/CO)cc2OC)ccc1O` (relative stereo), the result in assay [1] was Active. Besides, the IC50 in assay [2] was 60.9 µM.
Turning to `COc1cc(/C=C/CO)ccc1O[C@H](CO)[C@@H](O)c1ccc(O)cc1` (relative stereo) [CHUSHIZISINS B], the IC50 in assay [2] was 156 µM.
Take `COc1cc(C(=O)CCO)cc2c1O[C@H](c1ccc(O)cc1)[C@H]2CO` (relative stereo): the outcome in assay [1] was Active.
Take `COC(c1ccc(O)cc1)[C@H]1CO[C@@H](c2ccc(O)cc2)[C@@H]1CO` (relative stereo) [CHUSHIZISIN G]: the IC50 in assay [2] is 281 µM.
Regarding `COc1cc(/C=C/CO)ccc1O[C@H](CO)[C@H](O)c1ccc(O)cc1` (relative stereo) [CHUSHIZISINS A], the outcome in assay [1] was Active. Also, the IC50 in assay [2] was 237 µM.
`COc1cc(CCCO)ccc1O[C@H](CO)[C@@H](O)c1ccc(O)cc1` (relative stereo) [CHUSHIZISINS D]: the IC50 in assay [2] is 274 µM.
In the case of `COc1cc(C(=O)[C@@H]2CO[C@H](c3ccc(O)cc3)[C@H]2CO)ccc1O[C@H](CO)[C@@H](O)c1ccc(O)cc1` (relative stereo), in assay [1], the result was Active.
Still for that read-out and setting: then `COc1cc(CCCO)cc2c1O[C@H](c1ccc(O)cc1)[C@H]2CO`, with “Active”.
